Self-cleavage data for 167 variants are collected here from the RNAGym collection of RNA variant scans (doi:10.1002/anie.201605470).

B1: Osa-1-4 twister ribozyme (parent)
chain: CCGCCUAACACUGCCAAUGCCGGUCCCAAGCCCGGAUAAAAGUGGAGGGGGCGG

In this data set the parent is B1. Nature of the data set: self-cleavage, relative activity (ratio to wild type); higher = more cleavage; co-transcriptional. In short, it runs like this: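 A DNA template was synthesised for a 54-nucleotide twister ribozyme from Oryza sativa, with 97 % wild-type base and 1 % of each other base at each of the 48 positions downstream of the cleavage site. The ribozyme cleaved itself co-transcriptionally during 2 h of in vitro transcription at 37 °C. Reverse transcription with a template-switching oligonucleotide, PCR amplification and deep sequencing followed, and cleavage status came from reads with or without upstream sequence. Relative activity is the fraction cleaved normalised to wild type.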
As for A36U G45U, the self-cleavage was determined as 0.13.

With A36U G45A, the self-cleavage amounted to 0.46.

A36U G45C: the self-cleavage turned out to be 0.05.

As to A38C G22C, the self-cleavage was determined as 0.09.

For A38C G22A, the self-cleavage is 1.04.

Take A38C G22U: the self-cleavage was found to be 0.87.

As for A38G G34U, the self-cleavage came to 0.74.

Turning to A38G G34A, the self-cleavage is 0.84.

A38G G34C: the self-cleavage was determined as 0.59.

As for A38G C14U, the self-cleavage came to 0.13.

As for A38G C14G, the self-cleavage amounted to 0.13.

As for A38G C14A, the self-cleavage is 0.07.

On to A38C C32U, for which the self-cleavage was determined as 0.13.

For A38C C32A, the self-cleavage is 0.09.

For A38C C32G, the self-cleavage worked out at 0.09.

On to A38G C33G, for which the self-cleavage came out at 0.07.

With A38G C33U, the self-cleavage stood at 0.78.

As for A38G C33A, the self-cleavage was determined as 0.11.

For A38G C25U, the self-cleavage came out at 0.78.

A38G C25A: the self-cleavage turned out to be 0.09.

For the variant A38G C25G, the self-cleavage stood at 0.11.

As to A38G C31A, the self-cleavage worked out at 0.03.

Turning to A38G C31U, the self-cleavage stood at 0.73.

A38G C31G: the self-cleavage came out at 0.13.

For the variant A38C G19C, the self-cleavage came out at 0.07.

As for A38C G19A, the self-cleavage is 0.64.

As to A38C G19U, the self-cleavage turned out to be 0.33.

With A38C A40U, the self-cleavage was determined as 0.6.

Regarding A38C A40G, the self-cleavage worked out at 0.84.

Consider A38C A40C, for which the self-cleavage was 0.09.

For A38G U37A, the self-cleavage turned out to be 1.

In the case of A38G U37C, the self-cleavage was determined as 1.05.

Consider A38G U37G, for which the self-cleavage was 1.

In the case of A38C G42C, the self-cleavage was found to be 0.12.

Consider A38C G42A, for which the self-cleavage was 0.35.

As to A38C G42U, the self-cleavage came out at 0.07.

On to A38C G35C, for which the self-cleavage was found to be 0.36.

Turning to A38C G35A, the self-cleavage stood at 0.84.

As for A38C G35U, the self-cleavage worked out at 0.86.

A38C U24C: the self-cleavage was 0.26.

Turning to A38C U24G, the self-cleavage was determined as 0.04.

On to A38C U24A, for which the self-cleavage was 0.16.

Take A36U U43A: the self-cleavage came to 0.99.

For the variant A36U U43G, the self-cleavage was 0.64.

Turning to A36U U43C, the self-cleavage came out at 0.38.

With A38C G45C, the self-cleavage amounted to 0.05.

Turning to A38C G45U, the self-cleavage stood at 0.1.

As for A38C G45A, the self-cleavage amounted to 0.32.

Take A38G C20U: the self-cleavage is 0.98.

Consider A38G C20G, for which the self-cleavage worked out at 0.19.

Regarding A38G C20A, the self-cleavage is 0.9.

With A36U G44A, the self-cleavage amounted to 0.97.

For the variant A36U G44U, the self-cleavage was determined as 0.96.

For the variant A36U G44C, the self-cleavage was determined as 1.03.

For the variant A36U G35U, the self-cleavage turned out to be 1.04.

Turning to A36U G35A, the self-cleavage worked out at 0.92.

For A36U G35C, the self-cleavage came to 0.82.

As to A38C G54C, the self-cleavage is 0.93.

Consider A38C G54A, for which the self-cleavage turned out to be 0.96.

For the variant A38C G54U, the self-cleavage is 0.94.

With A38U A41C, the self-cleavage was found to be 0.89.

As for A38U A41G, the self-cleavage was 0.64.

For the variant A38U A41U, the self-cleavage is 0.98.

With A38G C27G, the self-cleavage was found to be 0.09.

On to A38G C27U, for which the self-cleavage was 0.18.

Consider A38G C27A, for which the self-cleavage was determined as 0.16.

Consider U37C U43A, for which the self-cleavage worked out at 0.96.

Turning to U37C U43C, the self-cleavage was 0.38.

With U37C U43G, the self-cleavage is 0.66.

Turning to A38C U43A, the self-cleavage stood at 0.88.

In the case of A38C U43C, the self-cleavage turned out to be 0.38.

As to A38C U43G, the self-cleavage turned out to be 0.34.

With A36U U37G, the self-cleavage came to 1.05.

As for A36U U37C, the self-cleavage amounted to 1.07.

For A36U U37A, the self-cleavage amounted to 1.01.

As to A38G A41U, the self-cleavage amounted to 1.01.

Consider A38G A41C, for which the self-cleavage worked out at 0.98.

Regarding A38G A41G, the self-cleavage was determined as 0.75.

As to U37G U43G, the self-cleavage came to 0.68.

On to U37G U43C, for which the self-cleavage is 0.52.

In the case of U37G U43A, the self-cleavage came out at 0.93.

With A38G G23C, the self-cleavage is 0.08.

Regarding A38G G23A, the self-cleavage amounted to 0.47.

Consider A38G G23U, for which the self-cleavage worked out at 0.1.

As to A38G C52A, the self-cleavage came out at 1.02.

With A38G C52U, the self-cleavage stood at 0.95.

For A38G C52G, the self-cleavage was 0.96.

For the variant A38C C33U, the self-cleavage was 0.79.

As to A38C C33G, the self-cleavage came to 0.05.

Consider A38C C33A, for which the self-cleavage is 0.1.

With A38G A7G, the self-cleavage is 0.31.

As for A38G A7U, the self-cleavage was determined as 0.08.

For A38G A7C, the self-cleavage was 0.06.

With A38C G48A, the self-cleavage turned out to be 0.09.

On to A38C G48C, for which the self-cleavage was 0.08.

Turning to A38C G48U, the self-cleavage was found to be 0.07.

For the variant A38U A46U, the self-cleavage amounted to 0.07.

With A38U A46G, the self-cleavage came out at 0.05.

As for A38U A46C, the self-cleavage was found to be 0.06.

On to A38C C11A, for which the self-cleavage was determined as 0.74.

As to A38C C11G, the self-cleavage turned out to be 0.5.

Regarding A38C C11U, the self-cleavage was determined as 0.92.

U37G: the self-cleavage worked out at 1.03.

On to U37C, for which the self-cleavage stood at 1.04.

Consider U37A, for which the self-cleavage was determined as 0.79.

Consider A36U G47U, for which the self-cleavage came to 0.31.

For the variant A36U G47A, the self-cleavage came out at 0.32.

As for A36U G47C, the self-cleavage amounted to 0.13.

In the case of A38C G47U, the self-cleavage turned out to be 0.22.

Take A38C G47C: the self-cleavage worked out at 0.08.

For the variant A38C G47A, the self-cleavage is 0.19.

On to A38G G47C, for which the self-cleavage was 0.08.

Turning to A38G G47U, the self-cleavage is 0.17.

For A38G G47A, the self-cleavage worked out at 0.19.

For A38C G44U, the self-cleavage turned out to be 0.93.

Regarding A38C G44C, the self-cleavage was 0.97.

On to A38C G44A, for which the self-cleavage is 0.99.

In the case of A36U G50U, the self-cleavage turned out to be 1.03.

In the case of A36U G50C, the self-cleavage was 1.06.

With A36U G50A, the self-cleavage stood at 0.87.

For the variant A38G G51A, the self-cleavage amounted to 0.72.

For A38G G51U, the self-cleavage was determined as 0.36.

On to A38G G51C, for which the self-cleavage was determined as 0.11.

Consider A38G A8G, for which the self-cleavage is 0.55.

With A38G A8U, the self-cleavage was found to be 0.27.

With A38G A8C, the self-cleavage came to 0.07.

On to A38G A39C, for which the self-cleavage came to 0.97.

Take A38G A39G: the self-cleavage is 0.4.

A38G A39U: the self-cleavage turned out to be 0.98.

On to A36U G42A, for which the self-cleavage was 0.85.

On to A36U G42U, for which the self-cleavage came to 0.12.

For A36U G42C, the self-cleavage was 0.28.

Consider A38G G48C, for which the self-cleavage worked out at 0.1.

For A38G G48A, the self-cleavage worked out at 0.11.

On to A38G G48U, for which the self-cleavage stood at 0.07.

For the variant A38G A40U, the self-cleavage was found to be 0.32.

A38G A40C: the self-cleavage was found to be 0.07.

Regarding A38G A40G, the self-cleavage turned out to be 0.6.

Consider A38C G34A, for which the self-cleavage stood at 0.85.

For A38C G34U, the self-cleavage was found to be 0.67.

Regarding A38C G34C, the self-cleavage was 0.38.

For A38C A8U, the self-cleavage is 0.28.

Take A38C A8G: the self-cleavage amounted to 0.53.

With A38C A8C, the self-cleavage was 0.07.

In the case of A36U G51A, the self-cleavage turned out to be 0.84.

Take A36U G51U: the self-cleavage amounted to 0.52.

For A36U G51C, the self-cleavage worked out at 0.16.

Turning to A38G G30U, the self-cleavage turned out to be 0.04.

Turning to A38G G30C, the self-cleavage came out at 0.04.

For A38G G30A, the self-cleavage worked out at 0.05.

On to A38C G49A, for which the self-cleavage was found to be 0.1.

Consider A38C G49C, for which the self-cleavage is 0.06.

A38C G49U: the self-cleavage was 0.1.

Take A38C: the self-cleavage was 1.02.

In the case of A38G, the self-cleavage worked out at 1.01.

As for A38U, the self-cleavage came to 1.01.

As for A36U G53U, the self-cleavage is 0.46.

Consider A36U G53C, for which the self-cleavage was 0.11.

Turning to A36U G53A, the self-cleavage amounted to 0.94.

In the case of A38C A41U, the self-cleavage is 1.

For A38C A41G, the self-cleavage came out at 0.69.

In the case of A38C A41C, the self-cleavage amounted to 0.91.

Turning to U37A U43C, the self-cleavage worked out at 0.44.

In the case of U37A U43A, the self-cleavage amounted to 0.76.

As for U37A U43G, the self-cleavage came out at 0.43.

With A36U G30U, the self-cleavage amounted to 0.04.

Regarding A38C U18G, the self-cleavage was 0.81.
